Data taken from ChEMBL document CHEMBL1143285, “Synthesis and biological evaluation of 2-phenylquinolones targeted at Tat/TAR recognition” (Bioorg Med Chem Lett, 2009).
Active and inactive are the calls of the source. The calls are words filed in the database; no cut-off is given here.

Tests used:
[1] = (§1) Inhibition of HIV Tat/TAR complex formation by fluorescence quenching assay; design: species or system Human immunodeficiency virus
[2] = system: Human immunodeficiency virus 1; assay: Antiviral activity against HIV1 infected in human Jurkat cells assessed as compound uptake after 3 hrs by fluorescence assay; assay type: functional; design: concentration or dose not given beside the values
Method in brief: (§2)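 Jurkat or CEM cells (2.5 × 10⁶/well) incubated in HBSS with compound at 100 µM, 3 h, 37 °C. Cells separated from medium by centrifugation through water-impermeable silicone-oil barrier, pellet lysed overnight in 0.1 M glycine–HCl pH 3.0, spun 5 min at 5600g. Compound in supernatant quantified by fluorescence at pH 3 against per-compound titration curve; reported as % uptake.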

[3] = system: Human immunodeficiency virus 1; assay: Antiviral activity against HIV1 infected in human CEM cells assessed as compound uptake after 3 hrs by fluorescence assay; assay type: functional, CCRF-CEM; method in brief: as §2
Jurkat [4] = assay: Cytotoxicity against human Jurkat cells at 100 uM after 72 hrs by MTT assay; assay type: cell-based
Method in brief: (§3)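 MTT viability readout in CEM and Jurkat cells after 72 h incubation with compounds up to 100 µM; EC50 derived where applicable.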

CCRF-CEM = assay: Cytotoxicity against human CEM cells at 100 uM after 72 hrs by MTT assay; assay type: cell-based; method in brief: as §3
[5] = Aqueous solubility in buffer; assay type: physicochemical
[6] = system: Human immunodeficiency virus 1; assay: Antiviral activity against HIV1 infected in human Jurkat cells assessed as compound uptake after 3 hrs by fluorescence assay in presence of lipofectamine; assay type: functional
[7] = system: Human immunodeficiency virus; assay: as §1
Jurkat [8] = assay: Cytotoxicity against human Jurkat cells after 72 hrs by MTT assay; assay type: cell-based; method in brief: as §3

Ki [1]	solubility [5]	Activity [7]	SMILES	Activity [2]	Activity [3]	Activity (Jurkat [4])	Activity (CCRF-CEM)	Activity [6]	EC50 (Jurkat [8])
2180 nM	Soluble	–	Cn1cc(C(=O)O)c(=O)c2cc(N)c(N3CCN(c4ccccn4)CC3)cc21	23.2%	7.5%	Non-toxic	Non-toxic	<=40%	–
–	Soluble	inactive	COc1cc(OC)c2c(=O)cc(-c3ccc(O)c(N)c3)n(C)c2c1	25%	–	Non-toxic	Non-toxic	–	–
1020 nM	Soluble	–	COc1cc(OC)c2c(=O)cc(-c3ccc(OCCCN4CCCCC4)cc3)n(C)c2c1	3.27%	–	–	–	–	94700 nM
1580 nM	Soluble	–	COc1cc(OC)c2c(=O)cc(-c3ccc(OCCCN4CCN(C)CC4)c(N)c3)n(C)c2c1	0.82%	1.1%	Non-toxic	Non-toxic	–	–
1950 nM	Soluble	–	COc1cc(OC)c2c(=O)cc(-c3ccc(OCCCN4CCCCC4)c(N)c3)n(C)c2c1	0.94%	1.8%	Non-toxic	Non-toxic	–	–
–	Soluble	inactive	COc1cc(OC)c2c(=O)cc(-c3ccc(OCCCN4CCN(C)CC4)c(NC(=O)CCCN(C)C)c3)n(C)c2c1	–	–	Non-toxic	Non-toxic	–	–
3850 nM	Soluble	–	COc1cc(OC)c2c(=O)cc(-c3ccc(OCCCN)c(N)c3)n(C)c2c1	–	–	Non-toxic	Non-toxic	–	–
2600 nM	Soluble	–	COc1cc(OC)c2c(=O)cc(-c3ccc(OCCCN4CCCCC4)c(NC(=O)CCCN(C)C)c3)n(C)c2c1	–	–	Non-toxic	Non-toxic	–	–
3030 nM	Soluble	–	COc1cc(OC)c2c(=O)cc(-c3ccc(OCCCN)c(NC(=O)CCCN(C)C)c3)n(C)c2c1	0.67%	1.2%	Non-toxic	Non-toxic	–	–
–	Soluble	inactive	COc1cc(OC)c2c(=O)cc(-c3ccc(OCCCN)c(NC(=O)CCc4cccnc4)c3)n(C)c2c1	–	–	Non-toxic	Non-toxic	–	–
